Ecoli rRNA inh: inhibitors of bacterial rRNA selective over humanized ribosomes; E. coli WT GFP vs humanized-ribosome RFP mutants, fluorescence, 24 h; active compounds read low; DMSO median 0, no signal -100; GFP signal change (wild-type ribosome), % (concentration not given with the values); 350,000 tested, 1.6% active;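 active means significant combined selectivity score with lowered wild-type GFP, culture density cut under 30%, mutant RFP and density less affected; inactive means any of these conditions unmet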
ERAP1 inh: ERAP1 (human) enzyme inhibition. recombinant ERAP1, Leu-AMC fluorescence, 60 min. inhibition, % at 10.7 µM. 340,000 tested, 0.15% active;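 active means mean replicate inhibition of at least 30%, or all replicates individually reaching that 30% level; inactive means mean below 30% and not every replicate reaching it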;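 further: 0% = neutral control wells and 100% = L-leucinethiol positive control wells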
Env fusion inh: inhibitors of HIV Env-mediated cell fusion; HeLa-JRFL Env/CEM21 cell fusion, luciferase; inhibition, % at 12.3 µM; 360,000 tested, 1.1% active;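 active means mean replicate inhibition score of at least 50 and every replicate individually at or above 50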;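 further: 0% = plate neutral controls and 100% = maraviroc near 300 nM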
PGC1a acetyl inh: PGC1a acetylation modulation, inhibitor mode | inhibition, % at 15.6 µM | 350,000 tested, 0.17% active | U2OS PGC1a acetylation, AlphaScreen anti-acetyl-lysine; with virally co-expressed GCN5 acetyltransferase;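 active means every replicate shows inhibition of at least 40%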;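 further: 0% = neutral control wells and 100% = positive control wells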
FGF22 binding: binders of recombinant human FGF22 by thermal shift; Q9HCT0; SYPRO orange fluorescence; percent of sucrose octasulfate shift, DMSO zero; activity (Tm shift, normalised), % at 9.99 µM; 340,000 tested, 1.5% active;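 active means mean Tm shift, scaled 0 neutral to 100 positive control, at about 1.3% or above, every replicate too, limit read from the data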
Target sequence (Q9HCT0 whole entry, looked up): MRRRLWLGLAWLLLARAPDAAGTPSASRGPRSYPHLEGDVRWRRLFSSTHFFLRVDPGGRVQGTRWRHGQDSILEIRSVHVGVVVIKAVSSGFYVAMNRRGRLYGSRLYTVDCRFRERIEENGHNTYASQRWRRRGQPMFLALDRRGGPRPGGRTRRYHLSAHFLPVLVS
Cneo AK release: Cryptococcus neoformans lysis via adenylate kinase release; C. neoformans lysis, adenylate kinase release luminescence, 4 h; normalised: neutral wells 0, clomiphene wells 100; lysis activity, % at 15 µM; 360,000 tested, 0.2% active;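 active means mean lysis activity across replicates of at least 80%, whatever share of replicates individually reach that level; inactive means mean lysis activity below 80%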
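Signal: Adenylate kinase release luminescence | Assay system: Log-phase Cryptococcus neoformans yeast cells | Input: Cells at 5 × 10^6 per mL | Buffer or medium: Fresh YPD growth medium | Compound: Single dose | Schedule: Static 4 h at 37 °C with compound, 1 h detection | Controls: Clomiphene | Read-out: Luminescence rise reflecting yeast cell lysis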
Starred values were filed as active, the others as inactive; [ ] = dose if it differs, or a comment. A selection: hits, their analogues and other compounds. The true share with any hit is near 3.5%.

O=c1oc(-c2cccc(Cl)c2)nc2c1cnn2-c1ccccc1 was read as Env fusion inh -17, PGC1a acetyl inh -7 and Cneo AK release -7.
Screening O=C(Nc1ccccc1)Nc1cc(Cl)cc(Cl)c1 returned PGC1a acetyl inh inconclusive and Cneo AK release -3.
`COc1cccc(-c2ccc3c(c2)O[C@@H](CN(C)C(=O)c2ccccc2F)[C@H](C)CN([C@@H](C)CO)S3(=O)=O)c1` gave Ecoli rRNA inh -7, ERAP1 inh 1, Env fusion inh 11[16.7 µM], PGC1a acetyl inh -37, FGF22 binding 0 and Cneo AK release 0.
Screening C[C@H](CO)N1C[C@H](C)[C@H](CN(C)C(=O)Nc2ccc3c(c2)OCO3)Oc2ncc(C#Cc3ccc(C(F)(F)F)cc3)cc2C1=O returned Ecoli rRNA inh 2, ERAP1 inh 4, Env fusion inh 55[16.7 µM], PGC1a acetyl inh 7, FGF22 binding 0 and Cneo AK release -7.
O=C(Nc1ccc(N2CCCC2)c(Cl)c1)c1ccc([N+](=O)[O-])o1 was read as Ecoli rRNA inh -56, ERAP1 inh 1, Env fusion inh -140, PGC1a acetyl inh 17 and FGF22 binding 43*.
`COC(=O)C1=CN(CC2CCCO2)C=C(C(=O)OC)C1c1ccsc1` (stereo unspecified) gave Env fusion inh -162, PGC1a acetyl inh 4 and Cneo AK release -1.
For O=C(CSc1nc2ccccc2o1)Nc1nccs1 the results were Ecoli rRNA inh 27, ERAP1 inh 2, Env fusion inh 2, PGC1a acetyl inh 2 and FGF22 binding 2.3*.
For O=C(CSc1nc(-c2ccccc2)ns1)N1CCOCC1 the results were Ecoli rRNA inh 0, ERAP1 inh 1, Env fusion inh -7 and FGF22 binding 1.
Screening O=C(O)CN1C(=O)/C(=C\c2ccccc2OCc2ccc(F)cc2)SC1=S returned Ecoli rRNA inh -39*, ERAP1 inh 32*, Env fusion inh 8, PGC1a acetyl inh -8 and Cneo AK release -2.
`Cc1noc(C)c1COc1ccc(C(=O)OCC(=O)N2CC(=O)Nc3ccccc32)cc1` gave Env fusion inh -23, PGC1a acetyl inh -5 and Cneo AK release -1.
For O=C(NC(=S)N1CCN(Cc2ccccc2)CC1)c1cccnc1 the results were Ecoli rRNA inh 14, ERAP1 inh 4, Env fusion inh 7, PGC1a acetyl inh inconclusive, FGF22 binding 1 and Cneo AK release -12.
Screening CC1(C)CC(N2CCCC2)=CC(=[N+]2CCCC2)C1 returned Ecoli rRNA inh -1, ERAP1 inh 63*, Env fusion inh 59*, FGF22 binding 0 and Cneo AK release -3.
Screening CCn1c(=O)n(CC(=O)N2CCN(c3ccccc3F)CC2)c(=O)c2ccccc21 returned PGC1a acetyl inh 7 and Cneo AK release 0.
Cc1cccc(C)c1Cn1c(C)c(C(=O)NCc2ccc(C#N)cc2)sc1=O was read as Ecoli rRNA inh -12, Env fusion inh -42, FGF22 binding 0 and Cneo AK release -1.
`CCOC(=O)C1CCCN(C(=O)c2ccc3c(c2)C(C)(C)CCC3(C)C)CC1` (stereo unspecified) gave ERAP1 inh -1, Env fusion inh 60*, PGC1a acetyl inh -22, FGF22 binding -1 and Cneo AK release 4.
Screening Nc1nnc(Sc2ccc(Cl)cc2[N+](=O)[O-])s1 returned Ecoli rRNA inh -5, ERAP1 inh -1, Env fusion inh -74 and FGF22 binding 0.
COCCn1c(SCC(=O)Nc2ncc(Cl)c(C)c2Cl)nc2ccccc21 was read as Env fusion inh -2, PGC1a acetyl inh 1 and Cneo AK release -1.
CN(C)c1cccc(CNC(=O)c2ccc3sc([C@H]4C[C@H](O)[C@@H](CO)O4)nc3c2)c1 was read as Ecoli rRNA inh 7, ERAP1 inh -14, Env fusion inh -18, PGC1a acetyl inh -12, FGF22 binding 0 and Cneo AK release 2.
For O=C(NC1CC1)C(=O)c1c[nH]c2ccccc12 the results were Ecoli rRNA inh 7, ERAP1 inh 0, Env fusion inh -12, PGC1a acetyl inh 3, FGF22 binding 0 and Cneo AK release 2.
For CCN1[C@H](C(=O)NCc2ccccn2)[C@@H](CO)[C@@H]2Cn3c(ccc(C4=CCCC4)c3=O)[C@@H]21 the results were Ecoli rRNA inh 2, ERAP1 inh 1, FGF22 binding 0 and Cneo AK release 8.
NNC(=O)c1cncn1-c1ccc(F)cc1 was read as Ecoli rRNA inh 13, ERAP1 inh -3, Env fusion inh 3 and FGF22 binding 44*.
`CCCCCCOc1ccc(OC(=O)c2ccncc2)cc1` gave Ecoli rRNA inh 2, ERAP1 inh 9, Env fusion inh 70*, PGC1a acetyl inh 0 and Cneo AK release 7.
`CCOc1ccc(NC(=O)CCSc2nnc(C)s2)cc1` gave Env fusion inh -233, PGC1a acetyl inh 12 and Cneo AK release 2.
Screening C[C@@H]1CN([C@@H](C)CO)C(=O)c2cccc(NS(=O)(=O)c3cccs3)c2O[C@@H]1CN(C)Cc1ccc(C(F)(F)F)cc1 returned Ecoli rRNA inh -1, ERAP1 inh 0, Env fusion inh 68*[16.7 µM], PGC1a acetyl inh -10, FGF22 binding -1 and Cneo AK release 4.
COc1cc2sc3ccc(C#Cc4ccccn4)cc3c(=O)c2cc1OC was read as Ecoli rRNA inh 0, ERAP1 inh 2, Env fusion inh 56*, PGC1a acetyl inh 1, FGF22 binding 0 and Cneo AK release 0.
`O=C(Oc1c(-c2ccccc2)c(=O)n2c3c(cccc13)CC2)c1ccccc1` gave Ecoli rRNA inh -28*, ERAP1 inh 5, Env fusion inh -5, PGC1a acetyl inh -3, FGF22 binding 0 and Cneo AK release 8.
For CCS(=O)(=O)N1CCC(c2nc(-c3ccc(C)cc3)no2)CC1 the results were Env fusion inh -51, PGC1a acetyl inh -3 and Cneo AK release 0.
`COc1ccccc1C(=O)NCC1(c2ccccc2)CCCC1` gave Ecoli rRNA inh -51, ERAP1 inh 2, Env fusion inh 30, PGC1a acetyl inh -5 and FGF22 binding 43*.
`CCN(CC)S(=O)(=O)c1cccc(NC(=O)c2ccc(SC)cc2OC)c1` gave Ecoli rRNA inh -25*, ERAP1 inh 2, Env fusion inh 13, FGF22 binding 43 and Cneo AK release 0.
`COc1ccc(CN(C)C[C@H]2OCCCC[C@H](C)Oc3ccc(NS(=O)(=O)c4ccc(F)cc4)cc3C(=O)N([C@@H](C)CO)C[C@@H]2C)cc1` gave Ecoli rRNA inh 4, ERAP1 inh 0, Env fusion inh 6[16.7 µM], PGC1a acetyl inh 15, FGF22 binding 0 and Cneo AK release -2.
